According to ChEMBL document CHEMBL4311931, “Controlling cellular distribution of drugs with permeability modifying moieties” (Medchemcomm, 2019):

Assays:
[1] = molecular target: T1, Beta-2 adrenergic receptor (Homo sapiens, UniProt P07550); assay: Displacement of [3H](-)CGP 12177 from human recombinant beta2 adrenoceptor after 120 mins by scintillation counting method relative to parent compound
Target sequence in this assay (P07550 whole entry, looked up): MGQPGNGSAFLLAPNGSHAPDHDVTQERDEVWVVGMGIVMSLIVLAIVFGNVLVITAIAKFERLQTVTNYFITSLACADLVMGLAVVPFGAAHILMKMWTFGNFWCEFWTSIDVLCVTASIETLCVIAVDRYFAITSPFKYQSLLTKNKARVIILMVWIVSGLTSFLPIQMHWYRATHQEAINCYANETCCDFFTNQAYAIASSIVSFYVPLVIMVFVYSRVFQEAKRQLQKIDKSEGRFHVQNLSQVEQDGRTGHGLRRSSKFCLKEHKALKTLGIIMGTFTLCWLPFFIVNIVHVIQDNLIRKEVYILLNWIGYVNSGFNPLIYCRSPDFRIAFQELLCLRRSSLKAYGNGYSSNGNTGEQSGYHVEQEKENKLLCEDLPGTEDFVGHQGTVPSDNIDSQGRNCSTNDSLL

[2] = molecular target: T2, 5-hydroxytryptamine receptor 1A (Homo sapiens, UniProt P08908); assay: Antagonist activity at human 5HT1A expressed in BAF3 cells by fluorimetry analysis; format: cell-based
T2 sequence (P08908 whole entry): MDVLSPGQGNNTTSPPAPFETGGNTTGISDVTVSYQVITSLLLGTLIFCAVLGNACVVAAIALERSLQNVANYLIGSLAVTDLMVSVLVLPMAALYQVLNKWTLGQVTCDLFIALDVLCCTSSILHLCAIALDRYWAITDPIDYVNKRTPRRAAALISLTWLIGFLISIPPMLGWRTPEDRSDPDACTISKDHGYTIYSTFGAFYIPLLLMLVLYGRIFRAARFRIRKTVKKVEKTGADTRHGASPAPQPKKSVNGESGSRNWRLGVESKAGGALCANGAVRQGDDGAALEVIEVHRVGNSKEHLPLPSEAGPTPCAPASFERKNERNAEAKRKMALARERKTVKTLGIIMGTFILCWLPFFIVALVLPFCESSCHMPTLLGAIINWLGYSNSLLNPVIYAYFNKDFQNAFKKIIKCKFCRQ

[3] = molecular target: T2, 5-hydroxytryptamine receptor 1A; assay: Displacement of [3H]-OH-DPAT from human recombinant 5-HT1A receptor measured after 60 mins by scintillation counter method
[4] = molecular target: T1, Beta-2 adrenergic receptor; assay: Displacement of [3H](-)CGP 12177 from human recombinant beta2 adrenoceptor after 120 mins by scintillation counting method
Target sequence in this assay (P07550 whole entry): as the sequence (P07550 whole entry, looked up) above

[5] = molecular target: T3, 5-hydroxytryptamine receptor 1A (Homo sapiens) (UniProt P08908); assay: Displacement of [3H]-OH-DPAT from human recombinant 5-HT1A receptor measured after 60 mins by scintillation counter method relative to parent compound
T3 sequence (whole entry): T2 sequence (P08908 whole entry)

[6] = Permeability of compound in 5% DMSO after 7 hrs by PAMPA; format: ADME; conditions: read-out: permeability
[7] = molecular target: T1, Beta-2 adrenergic receptor; assay: Antagonist activity at human recombinant beta2 adrenoreceptor expressed in CHOK1 cells incubated for 30 mins by HTRF; format: cell-based
Target sequence in this assay (P07550 whole entry): as the sequence (P07550 whole entry, looked up) above

[8] = molecular target: T1, Beta-2 adrenergic receptor; assay: Antagonist activity at human recombinant beta2 adrenoreceptor expressed in CHOK1 cells incubated for 30 mins by HTRF relative to parent compound; format: cell-based
Target sequence in this assay (P07550 whole entry, looked up): as the sequence (P07550 whole entry, looked up) above

DLD-1 [9] = assay: cells; conditions: Homo sapiens
DLD-1 [10] = assay: cells; conditions: Homo sapiens; remark: listed apart in the source
PC-3 = assay: Antiproliferative activity against human PC3 cells assessed as reduction in cell viability by Celltiter-Glo assay; format: functional, cell-based
Outline: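 PC3 cells from ATCC, authenticated by STR analysis. Viability was read by CellTiter-Glo, and cell EC50 is the geometric mean of at least two duplicate runs.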

K562 = assay: Antiproliferative activity against human K562 cells assessed as reduction in cell viability by measuring ATP level incubated for 3 days by Celltiter-Glo assay; format: functional, cell-based; conditions: K562, 72 h
Outline: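 K562 cells grown in RPMI 1640 with 50 mM HEPES and 10% FBS at 37 °C in 5% CO2, then plated at 20 000 cells per well. Compounds were log-serially diluted in DMSO, then in RPMI, to final concentrations of 10 000 nM to 0.01 nM. Cells were exposed for 3 days, and total intracellular ATP was read by CellTiter-Glo. IC50 is the geometric mean of at least two duplicate runs.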

Row | SMILES | fold change (FC) [1] | IC50 [2] | Ki [3] | Ki [4] | fold change (FC) [5] | Papp at 7 h [6] | IC50 [7] | fold change (FC) [8] | further results
1 | CC(C)NCC(O)COc1ccccc1CCCSCC(=O)NCCOCCOCCNC(=O)OC(C)(C)C (stereo unspecified) | 0.21 | 640 nM | 48.9 nM | 3.2 nM | 0.871 | 0.0189 ×10⁻⁶ cm/s | 22 nM | 0.31 | –
2 | C=CCc1ccccc1OCC(O)CNCCOCCOCCOCCOCCNC(=O)OC(C)(C)C (stereo unspecified) | 7.4 | > 1000 nM | 24.1 nM | 3.7 nM | 1.12 | – | 6.9 nM | 2.09 | –
3 | NCCOCCOCC(=O)N1CCN(C(=O)c2cc(Cc3n[nH]c(=O)c4ccccc34)ccc2F)CC1 | – | – | – | – | – | 0.00119 ×10⁻⁶ cm/s | – | – | EC50 (DLD-1 [9]): 600 nM; EC50 (DLD-1 [10]): > 100000 nM
4 | C=CCc1ccccc1OCC(O)CNCCOCCOCCOCCOCCNC(=O)CCCCCC1(C)C(/C=C/C=C/C=C2/N(CCCS(=O)(=O)O)c3ccc(S(=O)(=O)O)cc3C2(C)C)=[N+](CCCS(=O)(=O)[O-])c2ccc(S(=O)(=O)O)cc21 (stereo unspecified) | 1090 | > 1000 nM | 2860 nM | 547 nM | 132 | – | 500 nM | 151 | –
5 | CC(C)NCC(O)COc1ccccc1CCCSCC(=O)NCCOCCOCCN (stereo unspecified) | 0.19 | > 10000 nM | 2860 nM | 2.9 nM | 6.32 | – | 19 nM | 0.26 | –
6 | CC(C)NCC(O)COc1ccccc1CCCSCC(=O)NCCOCCOCCNC(=O)C1C(C(=O)O)C(C(=O)O)C1C(=O)O (stereo unspecified) | 24.6 | > 10000 nM | 1720 nM | 78.6 nM | 35.2 | – | 380 nM | 5.27 | –
7 | C=CCc1ccccc1OCC(O)CNCCOCCOCCOCCOCCNC(=O)C1C(C(=O)O)C(C(=O)O)C1C(=O)O (stereo unspecified) | 1024 | > 1000 nM | 1780 nM | 512 nM | 82.4 | 0.0012 ×10⁻⁶ cm/s | > 1000 nM | 303 | –
8 | Cc1nn(C)cc1-c1ccc2cc(CCN3CCC[C@H]3C)ccc2n1 | – | – | – | – | – | 1.13 ×10⁻⁶ cm/s | – | – | –
9 | O=C(/C=C/c1cccnc1)NCCCCC1CCN(C(=O)c2ccccc2)CC1 [DAPORINAD] | – | – | – | – | – | 39.5 ×10⁻⁶ cm/s | – | – | IC50 (PC-3): 6 nM
10 | Cc1nc(Nc2ncc(C(=O)Nc3c(C)cccc3Cl)s2)cc(N2CCNCC2)n1 | – | – | – | – | – | 0.0371 ×10⁻⁶ cm/s | – | – | –
11 | Cc1sc2c(c1C)C(c1ccc(Cl)cc1)=N[C@@H](CC(=O)OC(C)(C)C)c1nnc(C)n1-2 | – | – | – | – | – | 2.24 ×10⁻⁶ cm/s | – | – | –
12 | O=C(CS(=O)(=O)O)NCCOCCOCC(=O)N1CCN(C(=O)c2cc(Cc3n[nH]c(=O)c4ccccc34)ccc2F)CC1 | – | – | – | – | – | – | – | – | EC50 (DLD-1 [9]): 1100 nM; EC50 (DLD-1 [10]): 53000 nM
13 | Cc1nc(Nc2ncc(C(=O)Nc3c(C)cccc3Cl)s2)cc(N2CCN(CCOCCOCCNC(=O)C3C(C(=O)O)C(C(=O)O)C3C(=O)O)CC2)n1 (stereo unspecified) | – | – | – | – | – | 0.0122 ×10⁻⁶ cm/s | – | – | IC50 (K562): 183 nM
14 | Cc1nc(Nc2ncc(C(=O)Nc3c(C)cccc3Cl)s2)cc(N2CCN(CCOCCOCCNC(=O)CS(=O)(=O)O)CC2)n1 | – | – | – | – | – | 0.0274 ×10⁻⁶ cm/s | – | – | IC50 (K562): 120 nM
15 | Cc1nc(Nc2ncc(C(=O)Nc3c(C)cccc3Cl)s2)cc(N2CCN(CCO)CC2)n1.O [DASATINIB] | – | – | – | – | – | 1.49 ×10⁻⁶ cm/s | – | – | IC50 (K562): 0.638 nM
16 | CC1(CCCCCC(=O)NCCOCCOCC(=O)N2CCN(C(=O)c3cc(Cc4n[nH]c(=O)c5ccccc45)ccc3F)CC2)C(/C=C/C=C/C=C2/N(CCCS(=O)(=O)O)c3ccc(S(=O)(=O)O)cc3C2(C)C)=[N+](CCCS(=O)(=O)[O-])c2ccc(S(=O)(=O)O)cc21 (stereo unspecified) | – | – | – | – | – | – | – | – | EC50 (DLD-1 [9]): 600 nM; EC50 (DLD-1 [10]): 70000 nM
17 | Cc1nc(Nc2ncc(C(=O)Nc3c(C)cccc3Cl)s2)cc(N2CCN(CCOCCOCCN)CC2)n1 | – | – | – | – | – | 0.056 ×10⁻⁶ cm/s | – | – | IC50 (K562): 628 nM
18 | C=CCc1ccccc1OCC(O)CNC(C)C (stereo unspecified) [ALPRENOLOL] | – | 630 nM | 21.6 nM | – | – | 10.9 ×10⁻⁶ cm/s | – | – | –
19 | CC(C)NCC(O)COc1ccccc1CCCSCC(=O)NCCOCCOCCNC(=O)CCCCCC1(C)C(/C=C/C=C/C=C2/N(CCCS(=O)(=O)O)c3ccc(S(=O)(=O)O)cc3C2(C)C)=[N+](CCCS(=O)(=O)[O-])c2ccc(S(=O)(=O)O)cc21 (stereo unspecified) | 1.73 | > 10000 nM | 925 nM | 26 nM | 18.9 | – | 96 nM | 1.33 | –
20 | O=C(c1cc(Cc2n[nH]c(=O)c3ccccc23)ccc1F)N1CCN(C(=O)C2CC2)CC1 [OLAPARIB] | – | – | – | – | – | 3.37 ×10⁻⁶ cm/s | – | – | EC50 (DLD-1 [9]): 100 nM; EC50 (DLD-1 [10]): 19000 nM
21 | Cc1nc(Nc2ncc(C(=O)Nc3c(C)cccc3Cl)s2)cc(N2CCN(CCOCCOCCNC(=O)CCCCCC3(C)C(/C=C/C=C/C=C4/N(CCCS(=O)(=O)O)c5ccc(S(=O)(=O)O)cc5C4(C)C)=[N+](CCCS(=O)(=O)[O-])c4ccc(S(=O)(=O)O)cc43)CC2)n1 (stereo unspecified) | – | – | – | – | – | – | – | – | IC50 (K562): 29.1 nM
22 | C=CCc1ccccc1OCC(O)CNCCOCCOCCOCCOCCNC(=O)CS(=O)(=O)O (stereo unspecified) | 150 | > 1000 nM | 261 nM | 752 nM | 12.1 | – | 83.4 nM | 25.3 | –
23 | CC(C)NCC(O)COc1ccccc1CCCSCC(=O)NCCOCCOCCNC(=O)CS(=O)(=O)O (stereo unspecified) | 1.09 | > 10000 nM | 1780 nM | 16.4 nM | 15.1 | – | 86 nM | 1.19 | –
24 | CC(C)(C)OC(=O)NCCOCCOCC(=O)N1CCN(C(=O)c2cc(Cc3n[nH]c(=O)c4ccccc34)ccc2F)CC1 | – | – | – | – | – | – | – | – | EC50 (DLD-1 [9]): 700 nM; EC50 (DLD-1 [10]): > 100000 nM
25 | Cc1nc(Nc2ncc(C(=O)Nc3c(C)cccc3Cl)s2)cc(N2CCN(CCOCCOCCNC(=O)OC(C)(C)C)CC2)n1 | – | – | – | – | – | 0.0065 ×10⁻⁶ cm/s | – | – | IC50 (K562): 1.64 nM
26 | O=C(c1cc(Cc2n[nH]c(=O)c3ccccc23)ccc1F)N1CCNCC1 | – | – | – | – | – | 0.081 ×10⁻⁶ cm/s | – | – | EC50 (DLD-1 [9]): 200 nM; EC50 (DLD-1 [10]): > 100000 nM
27 | COC(=O)CSCCCc1ccccc1OCC(O)CNC(C)C (stereo unspecified) | 1 | 2900 nM | 56.1 nM | 15 nM | 1 | 0.0436 ×10⁻⁶ cm/s | 72 nM | 1 | –
28 | C=CCc1ccccc1OCC(O)CNCCOCCOCCOCCOCCN (stereo unspecified) | 20.6 | > 1000 nM | 35.8 nM | 10.3 nM | 1.66 | – | 100 nM | 30.3 | –
29 | O=C(O)C1C(C(=O)O)C(C(=O)NCCOCCOCC(=O)N2CCN(C(=O)c3cc(Cc4n[nH]c(=O)c5ccccc45)ccc3F)CC2)C1C(=O)O (stereo unspecified) | – | – | – | – | – | – | – | – | EC50 (DLD-1 [9]): 7800 nM; EC50 (DLD-1 [10]): > 100000 nM
